The values below come from ChEMBL document CHEMBL5030567, “Macrocyclic Inhibitors of HGF-Activating Serine Proteases Overcome Resistance to Receptor Tyrosine Kinase Inhibitors and Block Lung Cancer Progression” (J Med Chem, 2021).

Data set [1] deals with NCI-H596. The data set can be described thus: Inhibition of pro-HGF stimulated cell growth in human H596 cells at 10 uM by ELISA. It counts as functional, cell-based. A general note: ELISA stands for enzyme-linked immunosorbent assay.
The nature of data set [2]: Stability in mouse liver microsomes assessed as half life. Type of data set: ADME, Microsome. On the technique in general: Microsomes from liver hold many membrane-bound enzymes, among them those of drug oxidation.
Data set [3] deals with T1, Suppressor of tumorigenicity 14 protein (Homo sapiens, UniProt Q9Y5Y6).
T1 sequence (Q9Y5Y6 whole entry): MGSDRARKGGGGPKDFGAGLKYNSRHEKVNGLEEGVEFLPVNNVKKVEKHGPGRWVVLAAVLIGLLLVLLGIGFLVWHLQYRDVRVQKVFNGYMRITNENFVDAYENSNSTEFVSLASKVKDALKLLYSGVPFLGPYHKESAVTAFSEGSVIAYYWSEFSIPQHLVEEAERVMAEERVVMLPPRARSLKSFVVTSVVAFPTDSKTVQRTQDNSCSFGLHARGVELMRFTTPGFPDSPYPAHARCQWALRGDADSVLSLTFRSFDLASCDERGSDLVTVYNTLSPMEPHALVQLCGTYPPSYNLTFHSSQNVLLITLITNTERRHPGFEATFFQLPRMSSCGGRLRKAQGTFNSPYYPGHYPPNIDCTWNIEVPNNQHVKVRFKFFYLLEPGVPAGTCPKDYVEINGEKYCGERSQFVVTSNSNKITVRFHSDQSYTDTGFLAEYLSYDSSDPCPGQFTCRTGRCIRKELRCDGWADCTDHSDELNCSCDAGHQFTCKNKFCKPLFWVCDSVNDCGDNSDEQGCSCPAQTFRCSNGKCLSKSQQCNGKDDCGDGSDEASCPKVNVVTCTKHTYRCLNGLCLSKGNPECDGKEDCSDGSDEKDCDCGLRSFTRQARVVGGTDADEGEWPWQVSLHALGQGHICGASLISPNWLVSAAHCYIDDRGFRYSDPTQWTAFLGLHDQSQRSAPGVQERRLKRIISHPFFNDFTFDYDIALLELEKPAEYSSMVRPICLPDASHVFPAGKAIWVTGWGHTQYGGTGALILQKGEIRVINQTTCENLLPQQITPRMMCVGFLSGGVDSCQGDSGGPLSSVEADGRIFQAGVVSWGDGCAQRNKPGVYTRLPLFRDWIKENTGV
Nature of the data set: Inhibition of recombinant human N-terminal met-His6-tagged matriptase catalytic domain (Gly596 to Val855 residues) expressed in Escherichia coli using Boc-QAR-AMC as substrate preincubated for 30 mins followed by substrate addition by fluorescence based assay. A digest of the protocol:
(§1)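 Inhibitor in 11-point serial dilution (0-20 µM final, 2% DMSO) pre-incubated 30 min at room temperature with enzyme in TNC buffer (25 mM Tris, 150 mM NaCl, 5 mM CaCl2, 0.01% Triton X-100, pH 8). […] Hepsin activated beforehand 24 h at 37°C. Fluorescence ex 380/em 460 nm kinetic; four-parameter fit of velocities; mean of three experiments.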

Data set [4] can be described thus: Stability in mouse plasma assessed as half life. It counts as ADME, cell-free.
A short description of data set [5]: Half life in mouse plasma at 20 mg/kg, ip. It counts as ADME, organism-based. Conditions: in vivo, 20 mg/kg.
The target in data set [6] is Serine protease hepsin (Homo sapiens, UniProt P05981). Nature of the data set: Inhibition of recombinant human C-terminal 10-His tagged hepsin (Arg45 to Leu417) expressed in mouse myeloma cells using Boc-QAR-AMC as substrate preincubated for 30 mins followed by substrate addition by fluorescence based assay. Type of data set: single protein. The method in brief: as §1
Sequence of Serine protease hepsin (P05981 1-162 limits assumed): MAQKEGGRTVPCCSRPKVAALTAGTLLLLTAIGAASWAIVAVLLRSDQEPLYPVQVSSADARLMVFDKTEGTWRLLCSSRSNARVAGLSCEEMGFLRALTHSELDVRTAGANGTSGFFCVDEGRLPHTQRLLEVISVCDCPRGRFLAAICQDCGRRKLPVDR
Sequence of Serine protease hepsin (P05981 163-417 limits assumed): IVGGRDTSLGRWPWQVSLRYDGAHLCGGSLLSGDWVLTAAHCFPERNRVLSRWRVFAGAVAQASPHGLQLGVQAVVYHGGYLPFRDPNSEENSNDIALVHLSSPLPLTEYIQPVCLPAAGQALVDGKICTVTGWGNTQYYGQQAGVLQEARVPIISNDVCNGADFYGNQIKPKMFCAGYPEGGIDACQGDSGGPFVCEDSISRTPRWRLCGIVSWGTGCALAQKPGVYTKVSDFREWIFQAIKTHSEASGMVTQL

Data set [7] is described as follows: Toxicity in NSG mouse at 100 mg/kg, ip administered daily for 7 days. It counts as organism-based. As to conditions: in vivo, time 7 day.
The test system of data set [8] is EBC-1. The data set can be described thus: Cytotoxicity against human EBC-1 cells assessed as reduction in cell viability preincubated with compound and pro-HGF for 24 hrs followed by JNJ-38877605 addition and measured after 48 hrs by CellTiter-Glo assay. It counts as functional, cell-based. Conditions: time 72.0 hrs. The method in brief:
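EBC-1 cells pre-incubated 24 h with pro-HGF (100 ng/ml) with or without compound (1 µM), then given MET kinase inhibitor JNJ-38877605 (25 nM). Viability read by CellTiter-Glo after 48 h. Means±S.E.M., n=3; one-way ANOVA with Dunnett's test.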
A general note: Cellular ATP, detected with luciferase, serves as a proxy for viable cell number.

For data set [9], the target named is T2, Suppressor of tumorigenicity 14 protein (Homo sapiens) (UniProt Q9Y5Y6).
T2 sequence (whole entry): T1 sequence (Q9Y5Y6 whole entry)
The data set can be described thus: Inhibition of recombinant human N-terminal met-His6-tagged matriptase catalytic domain (Gly596 to Val855 residues) expressed in Escherichia coli mediated pro-HGF activation preincubated for 30 mins followed by pro-HGF addition and measured after 1 hr by immunoblotting analysis. A digest of the protocol: (§2)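 Recombinant pro-HGF (10 ng) incubated one hour with matriptase (1 nM), hepsin (10 nM) or HGFA (5 nM), with or without inhibitor. Processing detected by immunoblot with a polyclonal antibody recognizing pro-HGF and the HGF alpha and beta chains; active HGF served as positive control.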

Data set [10] is described as follows: Solubility of compound at pH 7.4. It counts as physicochemical. Conditions: buffer.
Data set [11] can be described thus: Plasma protein binding in mouse assessed as unbound fraction. Type of data set: ADME, cell-free.
In data set [12] the target is Prothrombin (Homo sapiens, UniProt P00734). The data set can be described thus: Inhibition of recombinant thrombin (unknown origin) using D-Phe-Pip-Arg-pNA as substrate preincubated for 30 mins followed by substrate addition by chromogenic assay.
Data set [13] addresses T3, Hepatocyte growth factor activator serine protease (Homo sapiens) (UniProt Q04756).
T3 sequence (whole entry): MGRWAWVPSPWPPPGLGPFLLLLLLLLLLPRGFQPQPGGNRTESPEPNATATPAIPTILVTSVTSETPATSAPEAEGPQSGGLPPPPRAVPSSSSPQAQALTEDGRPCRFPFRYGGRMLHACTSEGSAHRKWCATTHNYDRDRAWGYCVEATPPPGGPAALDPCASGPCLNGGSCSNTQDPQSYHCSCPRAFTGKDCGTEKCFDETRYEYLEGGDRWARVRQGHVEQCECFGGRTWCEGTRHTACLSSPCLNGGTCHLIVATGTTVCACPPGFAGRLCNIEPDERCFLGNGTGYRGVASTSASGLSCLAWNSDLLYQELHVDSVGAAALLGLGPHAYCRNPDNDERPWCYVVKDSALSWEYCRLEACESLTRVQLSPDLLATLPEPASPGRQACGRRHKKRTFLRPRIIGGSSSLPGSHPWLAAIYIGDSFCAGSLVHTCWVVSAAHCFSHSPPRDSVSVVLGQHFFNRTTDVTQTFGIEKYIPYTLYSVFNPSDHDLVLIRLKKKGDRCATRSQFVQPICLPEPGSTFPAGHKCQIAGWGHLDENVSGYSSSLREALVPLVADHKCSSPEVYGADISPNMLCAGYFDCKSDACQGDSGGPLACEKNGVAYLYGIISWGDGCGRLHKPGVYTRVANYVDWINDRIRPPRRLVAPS
The data set can be described thus: Inhibition of recombinant human HGFA serine protease domain mediated pro-HGF activation preincubated for 30 mins followed by pro-HGF addition and measured after 1 hr by immunoblotting analysis. A digest of the protocol: as §2

A short description of data set [14]: Toxicity in hHGF knock in NSG mouse xenografted with human NCI-H596 cells at 50 mg/kg, ip administered daily for 25 days. Type of data set: organism-based. Conditions: in vivo, 600 h, time 25 day.

Molecules are shown by their SMILES. In brackets after ≈: the same amount, converted by molar mass. Activity calls are given as the source filed them. The rule behind the calls is not given here. Numbered stars: 1 amine (or outer) side, 2 acyl side, 3 side chain; on linkers, the order of the positions; unused ones are H or OH. Square brackets hold non-standard residues; d marks the D form. Peptide text beside a SMILES is read from it. X1 = N=C(N)NCCC[C@H](N[*:1])C(=O)c1nc2ccc(C(=O)[*:2])cc2s1

What is called IC50 is the concentration at which inhibition is half-maximal. In general, solubility refers to the concentration that dissolves in the medium under given conditions. Read a high solubility as a readily soluble substance. For orientation: fraction unbound means the share of the substance not bound to proteins or other matrix. Consider `CC(=O)N[C@@H](CO)C(=O)N[C@@H](CCCCN)C(=O)N[C@@H](CC(C)C)C(=O)N[C@@H](CCCNC(=N)N)C(=O)c1nc2ccc(C(=O)N[C@H](C(N)=O)C(C)C)cc2s1` (Ac-SKL[X1]V-NH2), for which the inhibition entry in [1], in [9] and in data set [13] was “Active” throughout. For the same compound, the t1/2 in data set [2] was > 2.42 h; in data set [4] it was 3.07 h; in data set [5] it was 2 h. For the same compound, the IC50 in data set [3] amounted to 21 nM; in data set [6] it was 0.38 nM; in [12] it was 9000 nM. For the same compound, the Activity result in data set [7] and in data set [14] was “Non-Toxic” in each case. Further, in [8], the result was Active. Further, in data set [10], the solubility came to 200 µM (≈ 161 µg/mL). Besides, in [11], the fraction unbound amounted to 0.167.
